Series [1] deals with RHO transcripts. Briefly: qPCR of RHO transcripts in NIH3T3. As to conditions: 10 μM, 24 h. Format: cell-based, mouse. The method in brief:
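NIH3T3 cells stably expressing WT or P23H rhodopsin (GFP lines) were seeded in 24-well plates at 2.5×10⁵ cells/well and cultured overnight at 37 °C, 5% CO₂. They were then exposed to test compound in culture medium for 24 h. RNA was precipitated by centrifugation at 12,000×g for 10 min at 4 °C, washed with 75% ethanol, air-dried and dissolved in nuclease-free water before qPCR.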

Series [2] deals with Rho^P23H/+ mice. Briefly: Immunoblot of LC3 and SQSTM1/p62 in retinae after IVI. Format: in vivo, mouse. As to conditions: 25 pmol IVI at PND 15, 48 h after treatment. The method in brief:
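Rho^P23H/+ mice received a 25 pmol/eye intravitreal injection of test compound at PND 15, with PBS in the contralateral eye. Retinae were taken 48 h later, and 30 μg of lysate was immunoblotted for SQSTM1/p62 and LC3 with β-actin as loading control. Blotting used SDS-PAGE, nitrocellulose transfer, 1 h blocking in 5% BSA/PBS-0.05% Tween 20, primary antibody overnight at 4 °C, secondary 1 h at RT, and chemiluminescent detection.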
(A western blot detects proteins with antibodies after separation by electrophoresis.)

The test system of series [3] is WT rhodopsin. Nature of the series: Rhodopsin immunoblot of NIH3T3. Particulars: 10 μM MTX plus 100 nM BafA1, 24 h. Format: cell-based, mouse. Summed up:
(§1)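 Cells were seeded at 5 × 10⁵/well in 6-well plates for 17 h, then given fresh medium with test compound and inhibitor. Protein was measured by A280. Rhodopsin blots loaded 100 μg (P23H line) or 20 μg (WT line), run on 10% and 16% SDS-PAGE and transferred to nitrocellulose. Membranes were blocked 1 h in 5% BSA/PBS-0.05% Tween 20, probed with primary overnight at 4 °C and secondary 1 h at RT, with chemiluminescent detection.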

Series [4] addresses T1, P23H rhodopsin (Mus musculus, UniProt P15409, P23H). Briefly: Image-based. Format: cell-based.
Series [5] has as its system Rho^P23H/+ mice. Nature of the series: Retinal immunohistochemistry. Format: in vivo, mouse. Summed up:
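Rho^P23H/+ mice received intravitreal test compound (25 or 100 pmol) in one eye and PBS in the fellow eye. Dosing was either a single injection at PND 15, with eyes enucleated at PND 33, or four weekly injections from PND 15, with enucleation at PND 46. Retinae were processed for rhodopsin immunohistochemistry and ONL nuclear counts. Age-matched Rho^+/+ mice served as normal controls.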

Series [6] has as its target T1, P23H rhodopsin. Nature of the series: Rhodopsin dot blot of NIH3T3. Format: cell-based. Particulars: NIH3T3(RHO^P23H/GFP) cells, 10 μM, 24 h, vs DMSO control. Summed up: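 NIH3T3(RHO^P23H/GFP) cells were seeded at 2.5 × 10⁴/well in 96-well plates, attached 4 h, then given medium with 2× test compound to reach 10 μM final for 24 h. Cells were PBS-washed and lysed in RIPA with protease inhibitors plus 6 s sonication. Of each well's lysate, 90% was dotted on nitrocellulose, air-dried and probed with 0.1 μg/mL HRP-1D4. Densitometry was normalized to DMSO.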

Series [7] has as its target P23H rhodopsin fused with Renilla luciferase (Mus musculus, UniProt P15409, P23H). Nature of the series: Rluc reporter assay in Hek293. Format: cell-based. Particulars: HEK293, read-out: Rluc assay Hek293 (RHO^P23H-Rluc) Efficacy. (A reporter such as luciferase makes a cellular process visible.)
Series [8] is described as follows: Estimated vitreous concentration after intravitreal injection, rabbit. Particulars: 1.76 μmol, vitreous cavity about 1.5 mL, ref [70].
In series [9] the test system is Rho^P23H/+ mice. Nature of the series: Electroretinogram. Format: in vivo, mouse. The method in brief: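 Rho^P23H/+ mice (homozygous knock-in crossed with C57BL/6J). Test compound given by intravitreal injection to one eye, PBS to the other. Dosing was a single 25 or 100 pmol at PND 15 with ERG at PND 32, or four weekly injections (PND 15, 22, 29, 36) with ERG at PND 44. Scotopic ERG used eight flashes. Photopic ERG used six flashes (0.01–30 cd·s/m²) after 5 min adaptation to 10 cd/m², on that background. Age-matched Rho^+/+ controls. Two-way ANOVA.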

Series [10] deals with chymotrypsin-like proteasome activity. Briefly: Proteasome activity assay. Format: cell-based. As to conditions: NIH3T3(RHO^P23H/GFP) and NIH3T3(RHO^WT/GFP) cells, MTX 0.0195 to 10 μM, 24 h. Summed up:
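Cells were seeded at 2500/well in 384-well plates and after 3 h treated for 24 h with test compound at 0.0195–10 μM final. Controls were 0.1% DMSO (100%) and 5 μM MG-132 for 8 h (0%). Proteasome-Glo reagent with Suc-LLVY-Glo substrate was added, shaken 2 min and held 24 min at RT. Luminescence gave chymotrypsin-like activity, normalized to the controls.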

Series [11] has as its target T1, P23H rhodopsin. Briefly: Rhodopsin immunoblot of NIH3T3. Format: cell-based. As to conditions: 10 μM MTX plus 100 nM BafA1, 24 h. Summed up: as §1
In series [12] the target is T1, P23H rhodopsin. Briefly: Non-radioactive pulse-chase assay in NIH3T3. Format: cell-based. Particulars: 10 μM. The method in brief: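 Non-radioactive pulse-chase. Cells (3 × 10⁵/well, 24-well) were grown overnight, starved in Met-free DMEM for 1 h, then pulsed with 50 μM L-AHA for 4 h (50 μM Met as negative control). Chase was 24 h in DMEM with 2 mM Met ± 10 μM test compound. Lysates (200 μg) were clicked with 5 μM BTN-sDIBO for 1 h at 37 °C, immunoprecipitated with 1D4, eluted at pH 2.8, dot-blotted and probed with HRP-streptavidin. Values normalized to DMSO on the same membrane; N=3, unpaired two-tailed t-test.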

The subject of series [13] is rhodopsin mutants (T4R, P23H, P53R, C110Y, D190N, P267L). Format: cell-based, mouse. Particulars: U2OS cells. The method in brief:
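U2OS stable lines expressed WT or mutant mouse rhodopsin fused to Venus. Cells were transfected with pcDNA3.1 Zeo constructs, kept 48 h in DMEM/10% FBS, then selected with 400 μg/mL Zeocin. Stable cells were treated with test compound at 10 μM and immunostained for rhodopsin.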

The mark [14] stands for this setting: single IVI 25 pmol at PND 15, IHC at PND 33.
Where [15] appears, read: single IVI 100 pmol at PND 15, ERG at PND 32.

Data on one molecule can be found in article PMC7688577 (FASEB journal : official publication of the Federation of …, 2020).

On to `CN(Cc1cnc2nc(N)nc(N)c2n1)c1ccc(C(=O)N[C@@H](CCC(=O)O)C(=O)O)cc1` [CL-009, methotrexate], for which the “Rho mRNA level (qPCR)” value in series [1] (NIH3T3(RHO^P23H/GFP) cells, vs DMSO control) is “No Change”. Also, the “WT and P23H rhodopsin transcripts in comparison to DMSO control” value in [1] (both NIH3T3(RHO^P23H/GFP) and NIH3T3(RHO^WT/GFP) cells) is “did not affect”. Further, in series [2], the “LC3-II level in retinae compared to PBS control” value is recorded as “increase” and the “SQSTM1/p62 level in retinae compared to PBS control” value is given as “decrease”. The “WT rhodopsin level under BafA1 and MTX co-treatment (immunoblot)” value in series [3] was “accumulation”. Also, in series [4] (MTX alone), the “Mean intensity of P23H rhodopsin immunostaining per cell” value is recorded as “reduced in an MTX dose-dependent manner”. Moreover, the Emax in [4] (NIH3T3, 24 h, read-out: Image-based assay NIH3T3 (RHO^P23H/GFP) Efficacy) is 36%. Besides, the “Retinal degeneration caused by MTX” value in [5] (100 pmol IVI, Rho^P23H/+ mice) was “did not see obvious retinal degeneration”. In [5] (four IVIs of 25 pmol, IHC at PND 46), the “Nucleus number in the ONL vs PBS group, superior side” value is “higher”. Further, in series [5] (setting [14]), the “ONL nucleus number, either side of the retina” value is reported as “No change”; the “Total rhodopsin level and rhodopsin in the OS compared to PBS control, superior side” value is recorded as “significant increase”. Further, the “Rho protein level (Dot blot)” value in [6] is “Down”. The Emax in series [7] amounted to 53%. The “Final concentration in vitreous” value in series [8] is listed as “about 1 mM”. In addition, the “Multi-flash scotopic and photopic b-waves compared to PBS control group” value in [9] (four weekly IVIs starting at PND 15 (25 pmol per treatment), ERG at PND 44) is “significantly increased”. Besides, the “Photopic ERG responses vs PBS treated or non-treated eyes” value in series [9] (single IVI 25 pmol at PND 15, ERG at PND 32) is recorded as “higher”. Moreover, in series [9] (setting [15]), the “Multi-flash scotopic ERG a- and b-waves vs PBS or non-treated eyes” value is given as “no effect”; the “Photopic ERG responses vs PBS treated or non-treated eyes” value is on record as “did not show any effects”. In series [9] (single IVI at PND 15, ERG at PND 32), the “Ratio of scotopic and photopic b- to a-wave amplitudes” value is on record as “not affected”. Also, in [10], the Chymotrypsin-like proteasome activity entry was “did not affect”. Moreover, in series [11], the “MTX induced P23H rhodopsin clearance under co-treatment with BafA1 (immunoblot)” value is “abolished”. Besides, in series [12], the “BTN-AHA labeled P23H rhodopsin at 24 h of chase in comparison to DMSO control” value is given as “significantly reduced”. Further, the “Rhodopsin immunofluorescence in cells expressing the P23H, C110Y, D190N and P267L mutants” value in [13] is reported as “dose-dependent reductions”.
